Measurements from the EternaBench riboswitch data.

Test system: MS2 coat protein
Experiment: apparent Kd, MS2 coat protein; higher = weaker binding; RNA-MaP array; FMN 200 µM where present
Method in brief: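 Designs were transcribed by stalled E. coli RNA polymerase on Illumina sequencing-chip clusters. They were titrated with SNAP-549-labelled MS2 coat protein from 0.7 or 1.5 nM, doubling to 3 µM, without and then with constant ligand. Buffer: 100 mM Tris-HCl pH 7.5, 80 mM KCl, 4 mM MgCl2, BSA, DTT, yeast tRNA, Tween-20. Green signal was normalised to red-channel RNA signal and control-cluster median Fmax. Apparent Kd is the median of filtered per-cluster binding-curve fits.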

[1] = designed as: OFF switch for flavin mononucleotide, no ligand
[2] = ligand present: flavin mononucleotide, designed as: OFF switch for flavin mononucleotide
[3] = designed as: ON switch for flavin mononucleotide, no ligand
[4] = ligand present: flavin mononucleotide, designed as: ON switch for flavin mononucleotide

Row | Sequence | apparent Kd [1] [nM] | apparent Kd [2] [nM] | apparent Kd [3] [nM] | apparent Kd [4] [nM]
1 | AAUAAUGUGAAGGAUAUCACUAGCGAUAGCUAGUGAGAAGGUCACACAUGAGGAUCACCCAUGUGUUCCAAUAA | 43.2 | 172 |  | 
2 | UAAAUCAAGUCAGGAUAUCGUGCGGUUGGUCGUUACAUGAGGAUCACCCAUGUCUUCCGUUAGCUCGAGAAGGGACGUGAGCCC |  |  | 40 | 11.5
3 | AAUUUACAGACAGGAUAUACAUGAGGAUCACCCAUGUAAUCAUAUGAUAUUUUUUUUGUAUGAGUGUAGAAGGGUCAAAUAAAA | 13.5 | 10.6 |  | 
4 | GGCGGCGCGGGCCACCGCAAAACCAGAAGGACAUGAGGAUCACCCAUGUAACAAAACAGGGCGGUGUAGGAUAUGGCAGACCCG | 14.2 | 25 |  | 
5 | AGUCGGAGCAGAGGAUAUACAUGAGGAUCACCCAUGUAAUUAAGUGAAGCCUGGAAACAGGCAAUGUAGAAGGCUGCUCCGACA | 9.44 | 51.7 |  | 
6 | AGAUGUACCUAGGAUAUCCGUCUUAUUGGACUAGGAGAAGGAGGUACAUGAGGAUCACCCAUGUAUGACUCCUG | 11.5 | 14 |  | 
7 | CGUGACUCAGGAUAUCUAUUAUGUCACAUGAGGAUCACCCAUGUCCAGCGAAAGCUGGAGGGAGAAGGGAGUCACG | 97.9 | 34.9 |  | 
8 | CUGACAGCGCAGAAGGGAGAUCCUACAUGAGGAUCACCCAUGUGGGCUCUCAGGAUAUGCACGUGUAUGCUGAAAGUAGCAUUG |  |  | 17.2 | 7.17
9 | UCGUGCCGGGUCACGAUUGACCCACAUGAGGAUCACCCAUGUAGAAGGACCAGCGUCGGCCCUUGGUAGGAUAUACAUGAGCUC | 94.8 | 114 |  | 
10 | AUGGGCUAAGGAUAUAGACGACGACACAUGAGGAUCACCCAUGUCAGUAAUGGGUCUUGGCUAGAAGGUAGAACCC | 44.5 | 72.7 |  | 
11 | UGGAUCAAUACAGGAUAUGGUGACGCACAUGAGGAUCACCCAUGUCCGCAGCGUGCUAAGCACGCCCAGAAGGGUAUUAAUUCG |  |  | 885 | 90
12 | CCUCCACAUGAGGAUCACCCAUGUCAGGAUAUCGUGUGUGUUUUUUCGGUCUUUCGUGCGAGAAGGGACGUCUG | 51.6 | 52.3 |  | 
13 | GUCAGCUCGUGAGGAUAUACAUGUGCUGGAUACAGCACUAUUAUGUUCACAUGAGGAUCACCCAUGUAGAAGGCACGAGCUGAU | 16.2 | 21.7 |  | 
14 | CGCGCUUUAGGAUAUGCGUGAUGUCGUCGGCGUUGUGGUUCACAUGAGGAUCACCCAUGUAGAAGGGAGGUGUG | 205 | 175 |  | 
15 | AGUCAUACAGGAUAUACAUGAGGAUCACCCAUGUAAAUCCUACAUGGGUGAUCCUCAUGUAGAAGGGUAUGACA | 11.7 | 10.4 |  | 
16 | AUACCACGAGGAUAUCGUCUAUUCCACAUGAGGAUCACCCAUGUUAUCCAUGUUUCGUUUCGAGAAGGCGUGUUUU | 59.3 | 41.5 |  | 
17 | GUAGCAUUCUGAGGAUAUUCAUACCGGAAACGGACAUGAGGAUCACCCAUGUGGCGAAAGCCUUGGGAGAAGGCAGUAUGCUAC |  |  | 740 | 27.4
18 | AGUAUGUACGCAGGAUAUACAUGAGGAUCACCCAUGUGGAACAGUGUAGUACUAGUUGAUCCUCAGUAGAAGGGCGGCCGAAUA | 49.3 | 62.6 |  | 
19 | GUGAGUAGUCAGGAUAUGCUGUACAAAAGUACAGCAGAAGGGAUUACAUGAGGAUCACCCAUGUUAUCUUCAUG | 185 | 510 |  | 
20 | GGAGCACAUAUUAACAUGAGGAUCACCCAUGUCAAAAGACAUGAGGAUAUGGAUCCGAAAAGGAUCCAGAAGGCAUGGUGCUCC |  |  | 268 | 14.3
21 | GCGAUUAAGUAGAAGGUACAAUAUAUAUCAUUGUAAGGAUAUACUUACAUGAGGAUCACCCAUGUUAAAGGAUAUAAUAAUCGC |  |  | 9.08 | 8.98
22 | GCAUCUCUAUUAGAACCGAUACGAACAUGAGGAUCACCCAUGUAGGAUAUGCUAAAAGUUGUGUUGCAGAAGGACAUUUAAUGC | 9.49 | 8.64 |  | 
23 | UGUUACUAGUAAGGAUAUACUUGCGAUAAGCUUGUAGAAGGUACAGUCUUUUGUAUAACACGUUUACAUGAGGAUCACCCAUGU |  |  | 6.94 | 6.01
24 | GUGUGUUGCGGGCAGGAUAUGUAUUUGAGUACAUGAGGAUCACCCAUGUGCGCCUGUUUCAGGCGACAGAAGGGCCUAUCGCGAC |  |  | 159 | 30.9
25 | UUUAGUUGCGGGCAGGAUAUGUAUUAAAAUACAUGAGGAUCACCCAUGUGCGGGUGUAACACCCGACAGAAGGGCCAAUCGCGAC |  |  | 388 | 28.6
26 | UCAGGCUUCGAGAAGGACAUGAGGAUCACCCAUGUGCGUGUGAAGCAGCCGUGAGGCUGCAUCAUGUAGGAUAUCGGAGUCUGC | 82 | 418 |  | 
27 | ACUUCACAUGAGGAUCACCCAUGUCAGGAUAUCCAGCACUAGCAGGCUCGCUCUUGAAGGAGAAGGGACGGGUA | 46.1 | 54.6 |  | 
28 | ACAUGAUAUGUAGGAUAUCACAUUAAUUGAUUAAUAUAUGAAUAUAGAAUUUGAGAAGGACAUUUACAUGAGGAUCACCCAUGU | 15.7 | 10.8 |  | 

Row | Sequence | apparent Kd [1] [nM] | apparent Kd [2] [nM] | apparent Kd [3] [nM] | apparent Kd [4] [nM]
29 | CGUACACAUGAGGAUCACCCAUGUCAGAUUUGGUCAGGAUAUGGGCGGCAUCCGCUAUAGCCAGAAGGGACUGUUG |  |  | 173 | 204
30 | CGCACUUAUAGAGGAUAUGUUAAACAUGAGGAUCACCCAUGUGAUUUAGUAUCAAUAUUAGUGAAACAGAAGGCUAUUAGUGCG | 13.3 | 12.9 |  | 
31 | GACUCGCGCACAGGAUAUCCACAGAGCGGACGUGGAGAAGGGUGACAUGAGGAUCACCCAUGUACGUGAGUCUAGAUCACUUCC |  |  | 52.4 | 31
32 | CUGAUGUGAGGAUAUGUGAUCUGCCUUCUAUAUAGAUGAUUACAGAAGGCACAUGAGGAUCACCCAUGUAGAUC | 74.7 | 62.6 |  | 
33 | UGAGGACAUGAGGAUCACCCAUGUAAGGAUAUGCGGAGAGUUUGGAGAGGUUGAGGAGGCAGAAGGUACGGGAU | 155 | 79.1 |  | 
34 | UUGUUGUAUGUAGGAUAUGCGUGUUAUUAUUAUGCAGAAGGACAUGAGGAUCACCCAUGUGUAUUAUUAUUAUAUAUUAUAUAU | 21.5 | 19.6 |  | 
35 | AUGGUCAAGUGUGAGGAUAUCCAUGCUCCCACAUGAGGAUCACCCAUGUCUUAAAGGGCGUAAAGGGAGAAGGUACGAACGCCAC |  |  | 34.3 | 27.8
36 | UUUUAGGUAGGAUAUACAUUUUUUUUAUUAUCCUCAUUAUUACAUGAGGAUCACCCAUGUAGAAGGACCAUUUU | 215 | 341 |  | 
37 | UAGGAGUACGUAGGAUAUGUAGGAUAUUCCUACAUGAGGAUCACCCAUGUAUGCAUGGAAGAAGGACAGAAGGACGUGCUCCUU |  |  | 200 | 13.2
38 | GAGGUAUUCGUAGGAUAUCCGUCGCCACCGUGUGGAGAAGGACGAACAUGAGGAUCACCCAUGUAUCAUGGUGUGGACGCUGUC | 61.8 | 61.7 |  | 
39 | CGCACACAUGAGGAUCACCCAUGUGAGGAUAUCAUGCUUCGUAGUAAACUACGAAGUGUGAGAAGGCACAUGUC | 31.2 | 102 |  | 
40 | GCAAGUACGAGAGGAUAUUGACAUGAGGAUCACCCAUGUAUUUGGGAGUGUUCACUGAAUUCUUACGAGAAGGCUCGUACAUGC | 246 | 232 |  | 
41 | GUAGCAUGAUUAGGAUAUUCAGCGAGUAGAUUGACAUGAGGAUCACCCAUGUGGCGAAAGCCGAGGGAGAAGGGAUGAUGCUAC |  |  | 34.9 | 25
42 | CCCUAGAUCCGAGGAUAUACAAUCCGGAAACGGUACAUGAGGAUCACCCAUGUAGAAGGCGGAUCUACAGGUACUAAAGUACCC | 7.3 | 9.22 |  | 
43 | CUAUGACGAAUAGGAUAUUCGAUCAAAAGGAUAGAAGAAGGGUUACAUGAGGAUCACCCAUGUAUGCACAUGAGGAUCCCUUAG | 193 | 219 |  | 
44 | GGAUAGGACAAAGGAUAUACGUGCUAGAGAUACUAGCAAAAUUUCCUCACAUGAGGAUCACCCAUGUAGAAGGCUGUCCUAUCG | 6.93 | 14.7 |  | 
45 | UUACCUUAUGAGAAGGCGAUCAUGAAACAUGAUCGAGGAUAUCAUGUAAACAUGAGGAUCACCCAUGUAUGGGUAUUAUGGUAA |  |  | 213 | 28.5
46 | GGAUAGGACAGAGGAUAUACGUGCUAGAGAUACUAGCAAAAUGUCCUCACAUGAGGAUCACCCAUGUAGAAGGCUGUCCUAUCG | 7.96 | 156 |  | 
47 | CCCGAGGAAGGAUAUACAUGAGGAUCACCCAUGUGCGUUGGGACUGGCGUAGUCUUCAGUAGAAGGUCCGCGCC | 18.5 | 17.5 |  | 
48 | GGUGCGUUUGUGAGGAUAUGCUGGUCCUUGGUUCAGCAGAAGGCACAUGAGGAUCACCCAUGUGGUGUCGUACC | 240 | 28 |  | 
49 | UGUGUGUGGCAGGAUAUGCCGGUCGUUGGUCGGGUAGAAGGGUCUACAUGAGGAUCACCCAUGUGGCCGGUUGG | 46.8 | 44 |  | 
50 | UCAUACAUGAGGAUCACCCAUGACAUGAGGAUCACCCAUGUGCAGGAUAUACGUGAUAUAAUAUAGUAGAAGGGCAGACUAUAU | 51.9 | 57.6 |  | 
51 | UGUCCAUAGCAGAAGGACAUGAGGAUCACCCAUGUAAUCAUACAACCAAAUGUAGGAUAUGCUAUGGACUAAGAGCGAAAGCUC | 7.5 | 34.4 |  | 
52 | UCGCUGCGAGGAUAUACAUGAGGAUCACCCAUGUACGGGUCCGGGUCUAAGUUGAUAAGUAGAAGGCGCAGUGA | 125 | 112 |  | 
53 | GGAUAGGACAGAGGAUAUACGUGCUAGAGAUACUAGCUACAAAUCCUUACAUGAGGAUCACCCAUGUAGAAGGCUGUCCUAUCG | 19.3 | 38.3 |  | 
54 | GGGCUGUCAGGAUAUGGGCCCGGGUUUGAAAGGGCCCGGGCCCAGAAGGGACAUGAGGAUCACCCAUGUGGCCC | 36.3 | 36.4 |  | 
55 | UCCUGAUUGAGAGUUAGGAGUGGUAGAAGGCGACCGGUGCCAGAUGACAUGAGGAUCACCCAUGUCGAGGAUAUACCACAGAAU | 8.04 | 15.4 |  | 
